One may read the MIC as the least concentration at which growth counts as inhibited. Broadly, the IC50 is the midpoint of a concentration-inhibition curve. The low end stands for greater potency in that assay, the high end for weaker potency in that assay.

SMILES strings stand for the structures. Values after ≈ are worked out from the molar mass of the structure shown.

The subject of experiment [1] is Staphylococcus aureus. Description: Antibacterial activity against Staphylococcus aureus ATCC 25923 incubated […] by microdilution resazurin assay. The experiment is classed as functional. Particulars: Staphylococcus aureus, ATCC 25923; read-out: MIC.
For experiment [2], the system named is Staphylococcus aureus. Description: Antibacterial activity against methicillin resistant Staphylococcus aureus clinical isolate 1 incubated […] by microdilution resazurin assay. The experiment is classed as functional. The settings on record: Staphylococcus aureus, isolate 1; read-out: MIC. (Broth dilution looks for growth in wells or tubes with falling amounts of substance.)

Experiment [3] deals with Staphylococcus aureus. Description: Antibacterial activity against methicillin resistant Staphylococcus aureus clinical isolate 2 incubated […] by microdilution resazurin assay. The settings on record: Staphylococcus aureus, isolate 2; read-out: MIC. The experiment is classed as functional.
Experiment [4] deals with Staphylococcus aureus. Description: Antibacterial activity against methicillin resistant Staphylococcus aureus clinical isolate 3 incubated for 7 to 14 days by microdilution resazurin assay.
The subject of experiment [5] is Staphylococcus aureus. Description: Antibacterial activity against methicillin resistant Staphylococcus aureus clinical isolate 4 incubated for 7 to 14 days by microdilution resazurin assay.
The test system of experiment [6] is Staphylococcus aureus. Description: Antibacterial activity against methicillin resistant Staphylococcus aureus clinical isolate 5 incubated […] by microdilution resazurin assay. The experiment is classed as functional. Particulars: Staphylococcus aureus, isolate 5; read-out: MIC.
Experiment [7] concerns Staphylococcus aureus. Description: Antibacterial activity against methicillin resistant Staphylococcus aureus clinical isolate 6 incubated […] by microdilution resazurin assay. The format is functional. The settings on record: Staphylococcus aureus, isolate 6; read-out: MIC.
Experiment [8] deals with Staphylococcus aureus. Description: Antibacterial activity against methicillin resistant Staphylococcus aureus clinical isolate 7 incubated […] by microdilution resazurin assay. The experiment is classed as functional. Particulars: Staphylococcus aureus, isolate 7; read-out: MIC.
In experiment [9] the test system is Staphylococcus aureus. Description: Antibacterial activity against methicillin resistant Staphylococcus aureus clinical isolate 8 incubated […] by microdilution resazurin assay. The format is functional. Particulars: Staphylococcus aureus, isolate 8; read-out: MIC.
For experiment [10], the system named is Staphylococcus aureus. Description: Antibacterial activity against methicillin resistant Staphylococcus aureus clinical isolate 9 incubated […] by microdilution resazurin assay. Particulars: Staphylococcus aureus, isolate 9; read-out: MIC. The experiment is classed as functional.
Experiment [11] deals with Staphylococcus aureus. Description: Antibacterial activity against methicillin resistant Staphylococcus aureus clinical isolate 10 incubated […] by microdilution resazurin assay. The settings on record: Staphylococcus aureus, isolate 10; read-out: MIC. The format is functional.
Experiment [12] is described as follows: Cytotoxicity against human WS1 cells by resazurin reduction assay. The format is cell-based. The settings on record: Homo sapiens, WS1. In short, it runs like this: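 WS1 human fibroblast line; resazurin reduction test, slightly modified from an earlier method. Etoposide served as positive control.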
In general terms: Alamar Blue is a resazurin reagent that responds to reducing activity.

On to `COc1ccc(CCC(=O)c2c(O)c(C/C=C/c3ccc(O)cc3)c(O)c3c2O[C@@H](c2ccc(O)cc2)[C@H](C/C=C/c2ccc(O)cc2)C3)cc1` (racemic), for which the MIC with Staphylococcus aureus [1] was 13 µM (≈ 8.9 µg/mL); with Staphylococcus aureus [2], 6 µM (≈ 4.11 µg/mL); with Staphylococcus aureus [3], 6 µM (≈ 4.11 µg/mL); against Staphylococcus aureus [4] it was 3 µM (≈ 2.05 µg/mL); in the experiment on Staphylococcus aureus [5] it was 13 µM (≈ 8.9 µg/mL); with Staphylococcus aureus [6], 13 µM (≈ 8.9 µg/mL). The minimal inhibitory concentration (MIC) amounted to 6 µM (≈ 4.11 µg/mL) in the experiment on Staphylococcus aureus [7]; 6 µM (≈ 4.11 µg/mL) in the experiment on Staphylococcus aureus [8]; 13 µM (≈ 8.9 µg/mL) in the experiment on Staphylococcus aureus [9]; 13 µM (≈ 8.9 µg/mL) with Staphylococcus aureus [10]; 13 µM (≈ 8.9 µg/mL) in the experiment on Staphylococcus aureus [11]. Further, the IC50 in experiment [12] was greater than 10 µM.

For `COc1ccc(CCC(=O)c2c(O)c3c(c4c2O[C@@H](c2ccc(O)cc2)[C@H](C/C=C/c2ccc(O)cc2)C4)O[C@@H](c2ccc(O)cc2)[C@H](O)C3)cc1` (racemic), the MIC with Staphylococcus aureus [1] stood at 50 µM (≈ 35 µg/mL); in the experiment with Staphylococcus aureus [2], 25 µM (≈ 17.5 µg/mL); with Staphylococcus aureus [3], 25 µM (≈ 17.5 µg/mL); in the experiment with Staphylococcus aureus [4] it was 25 µM (≈ 17.5 µg/mL); in the experiment on Staphylococcus aureus [5] it was 50 µM (≈ 35 µg/mL); in the experiment on Staphylococcus aureus [6] it was 13 µM (≈ 9.11 µg/mL). The MIC in the experiment on Staphylococcus aureus [7] is 50 µM (≈ 35 µg/mL); with Staphylococcus aureus [8] it was 25 µM (≈ 17.5 µg/mL); with Staphylococcus aureus [9], 25 µM (≈ 17.5 µg/mL); in the experiment on Staphylococcus aureus [10] it was 25 µM (≈ 17.5 µg/mL); in the experiment with Staphylococcus aureus [11], 25 µM (≈ 17.5 µg/mL). The IC50 in experiment [12] was greater than 10 µM.

As for `COc1ccc(CCC(=O)c2c(O)cc(O)c3c2O[C@H](c2ccc(O)cc2)CC3)cc1`, the MIC in the experiment with Staphylococcus aureus [1], in the experiment with Staphylococcus aureus [2], in the experiment on Staphylococcus aureus [3], against Staphylococcus aureus [4], in the experiment with Staphylococcus aureus [5] and in the experiment with Staphylococcus aureus [6] was greater than 50 µM each time. Also, the minimum inhibitory concentration (MIC) with Staphylococcus aureus [7], in the experiment with Staphylococcus aureus [8], with Staphylococcus aureus [9], with Staphylococcus aureus [10] and in the experiment with Staphylococcus aureus [11] was greater than 50 µM throughout. The 50% inhibitory concentration (IC50) in [12] was greater than 10 µM.

In the case of `O=C(CCc1ccccc1)c1c(O)cc2c(c1O)C[C@@H](C/C=C/c1ccc(O)cc1)[C@H](c1ccc(O)cc1)O2` (racemic), the minimum inhibitory concentration (MIC) with Staphylococcus aureus [1], in the experiment on Staphylococcus aureus [2], in the experiment on Staphylococcus aureus [3], in the experiment on Staphylococcus aureus [4], with Staphylococcus aureus [5] and in the experiment on Staphylococcus aureus [6] was greater than 50 µM in each case. Besides, the minimum inhibitory concentration (MIC) in the experiment on Staphylococcus aureus [7], in the experiment on Staphylococcus aureus [8], with Staphylococcus aureus [9], in the experiment on Staphylococcus aureus [10] and with Staphylococcus aureus [11] was greater than 50 µM in each case. In [12], the IC50 is greater than 10 µM.

`COc1cc(O)c(C(=O)CCc2ccc(O)cc2)c2c1CCC(c1ccc(O)cc1)O2` (centres undefined): the minimal inhibitory concentration (MIC) in the experiment with Staphylococcus aureus [1] is greater than 50 µM; in the experiment on Staphylococcus aureus [2] it was greater than 50 µM; in the experiment on Staphylococcus aureus [3], 50 µM (≈ 21 µg/mL); in the experiment on Staphylococcus aureus [4], greater than 50 µM; in the experiment with Staphylococcus aureus [5] it was greater than 50 µM; with Staphylococcus aureus [6], greater than 50 µM. Moreover, the minimum inhibitory concentration (MIC) with Staphylococcus aureus [7] was 50 µM (≈ 21 µg/mL); in the experiment on Staphylococcus aureus [8], 50 µM (≈ 21 µg/mL); with Staphylococcus aureus [9], greater than 50 µM; in the experiment with Staphylococcus aureus [10], greater than 50 µM; with Staphylococcus aureus [11], greater than 50 µM. The IC50 in experiment [12] was greater than 10 µM.

Regarding `COc1ccc(CCC(=O)c2c(O)cc(O)c(C(c3ccc(O)cc3)C(C/C=C/c3ccc(O)cc3)COC(=O)/C=C/c3ccccc3)c2O)cc1` (racemic), the minimal inhibitory concentration (MIC) was 25 µM (≈ 17.5 µg/mL) in the experiment with Staphylococcus aureus [1]; greater than 50 µM in the experiment on Staphylococcus aureus [2]; greater than 50 µM in the experiment on Staphylococcus aureus [3]; greater than 50 µM with Staphylococcus aureus [4]; greater than 50 µM against Staphylococcus aureus [5]; greater than 50 µM in the experiment with Staphylococcus aureus [6]. The MIC with Staphylococcus aureus [7], in the experiment with Staphylococcus aureus [8], in the experiment on Staphylococcus aureus [9], with Staphylococcus aureus [10] and in the experiment with Staphylococcus aureus [11] was greater than 50 µM in each case. In experiment [12], this molecule came in with an IC50 greater than 10 µM.

For `COc1cc(O)c(C(=O)CCc2ccc(O)cc2)c(O)c1C/C=C/c1ccc(O)cc1`, the minimum inhibitory concentration (MIC) in the experiment on Staphylococcus aureus [1] is greater than 50 µM; with Staphylococcus aureus [2] it was greater than 50 µM; in the experiment on Staphylococcus aureus [3], 50 µM (≈ 21 µg/mL); with Staphylococcus aureus [4], 50 µM (≈ 21 µg/mL); in the experiment with Staphylococcus aureus [5], 50 µM (≈ 21 µg/mL); in the experiment on Staphylococcus aureus [6], 50 µM (≈ 21 µg/mL). For the same molecule, the minimum inhibitory concentration (MIC) was 50 µM (≈ 21 µg/mL) in the experiment with Staphylococcus aureus [7]; 50 µM (≈ 21 µg/mL) in the experiment on Staphylococcus aureus [8]; 50 µM (≈ 21 µg/mL) with Staphylococcus aureus [9]; greater than 50 µM in the experiment with Staphylococcus aureus [10]; 50 µM (≈ 21 µg/mL) in the experiment with Staphylococcus aureus [11]. The half-maximal inhibitory concentration (IC50) in [12] was greater than 10 µM.

For the origin of these results see ChEMBL document CHEMBL4425163, “Structure elucidation of anti-methicillin resistant Staphylococcus aureus (MRSA) flavonoids from balsam poplar buds” (Bioorg Med Chem, 2016).
